Measurements from ChEMBL document CHEMBL1148331, “Aziridinyldinitrobenzamides: synthesis and structure-activity relationships for activation by E. coli nitroreductase” (J Med Chem, 2004).
In brackets after ≈: the same amount, converted by molar mass.

Columns and labels:
[1] = Solubility in culture medium; assay type: physicochemical
In short: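 Solubility limit (mM) determined in cell culture medium.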

[2] = Partition coefficient (logP); assay type: physicochemical; conditions: octanol/water
In short: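 Partition measured between n-octanol and water.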

[3] = system: EMT6; test: Growth inhibitory potency against NTR-Transfected (nitroreductase) mouse mammary cell line known as EMT6-NTRpuro cell line; assay type: functional, cell-based
In short: (§1)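 Log-phase cells were seeded in αMEM with 5% FBS at 50–800 cells/well and grown for 18 h. Prodrug was added from DMSO stock diluted in medium and left for 18 h, then washed out. Regrowth lasted 3 days for V79 and EMT6 lines and 4 days for WiDr and Skov3 lines. Cell density was read by sulforhodamine B staining. IC50 was interpolated as 50% of control absorbance on the same plate. Ratio = IC50 of parental (NTR-ve) line / IC50 of NTR-transfected line.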

[4] = system: WiDr-NTR; test: Growth inhibitory potency against NTR-Transfected (nitroreductase) human colon cell line known as WiDr-NTRneo cell line; assay type: functional, cell-based; in short: as §1
[5] = system: V79; test: Growth inhibitory potency against NTR-Transfected (nitroreductase) chinese hamster fibroblast known as V79-NTRpuro cell line; assay type: functional, cell-based; conditions: Cricetulus griseus; in short: as §1
[6] = Ratio of growth inhibition of NTR-transfected human colon cell line to that of parental cell line (IC50 (NTR-)/IC50 (NTR+); assay type: functional; in short: as §1
[7] = system: SK-OV-3; test: Ratio of growth inhibition of NTR-transfected human ovarian cell line to that of parental cell line (IC50 (NTR-)/IC50 (NTR+); assay type: functional; in short: as §1
[8] = system: EMT6; test: Ratio of growth inhibition of NTR-transfected mouse mammary cell line to that of parental cell line (IC50 (NTR-)/IC50 (NTR+); assay type: functional; in short: as §1
[9] = system: SK-OV-3; test: Growth inhibitory potency against NTR-Transfected (nitroreductase) human ovarian cell line known as SKOV3-NTR neo cell line; assay type: functional, cell-based; in short: as §1
[10] = system: V79; test: Effective concentration of 10% cell survival for activators in V79 MCL (multicellular layer) cocultures; assay type: functional, Cricetulus griseus
In short: (§2)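 V79 multicellular layers were grown on collagen-coated microporous inserts for 3 days, stirred, under 5% CO2/air. Cocultures held 3% V79-NTRpuro activators and 97% V79oua targets; the other layers held targets only. Layers were exposed to prodrug over a concentration range for 5 h at 37 °C under 5% CO2/95% O2. Cells were then plated clonogenically in 1 mM ouabain (targets) or 15 µM puromycin (activators). After 6 days, colonies of more than 50 cells were counted and the concentration giving 10% survival was taken.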

[11] = system: V79; test: Effective concentration of 10% cell survival for targets in V79 MCL (multicellular layer) grown from targets; assay type: functional, Cricetulus griseus; in short: as §2
[12] = system: V79; test: Effective concentration of 10% cell survival for targets in V79 MCL (multicellular layer) cocultures; assay type: functional, Cricetulus griseus; in short: as §2
[13] = system: Mus musculus; test: In vivo activity against WiDr-nitroreductase tumors in mice at a dose of 178 (umol/kg); 1/7; assay type: functional
[14] = system: Mus musculus; test: In vivo activity against WiDr-nitroreductase tumors in mice at a dose of 178 (umol/kg); 2/7; assay type: functional
[15] = system: Mus musculus; test: In vivo median growth delay against CD-1 nude mice bearing WiDr-nitroreductase tumors at a dose 178 (umol/kg); assay type: functional
[16] = system: Mus musculus; test: In vivo activity against WiDr-nitroreductase tumors in mice at a dose of 1000 (umol/kg); 2/7; assay type: functional
[17] = system: Mus musculus; test: In vivo activity against WiDr-nitroreductase tumors in mice at a dose of 1000 (umol/kg); 1/7; assay type: functional
[18] = system: Mus musculus; test: In vivo median growth delay against CD-1 nude mice bearing WiDr-nitroreductase tumors at a dose 1000 (umol/kg); assay type: functional
[19] = system: WiDr; test: Effective concentration of 10% cell survival for targets in WiDr MCL (multicellular layer) grown from targets; assay type: functional, Homo sapiens
In short: (§3)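 WiDr multicellular layers were grown on collagen-coated inserts for 6 days. Cocultures held 10% WiDr-NTRneo activators and 90% WiDr targets; the other layers held targets only. Layers were exposed to prodrug over a range of concentrations for 5 h at 37 °C, stirred, under 5% CO2/95% O2. Cells were plated clonogenically, with activators selected in 0.3 mg/mL G418. After 14 days, colonies of more than 50 cells were counted and the concentration giving 10% survival was derived.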

[20] = system: WiDr; test: Effective concentration of 10% cell survival for targets in WiDr MCL (multicellular layer) cocultures; assay type: functional, Homo sapiens; in short: as §3
[21] = system: WiDr; test: Effective concentration of 10% cell survival for activators in WiDr MCL (multicellular layer) cocultures; assay type: functional, Homo sapiens; in short: as §3
[22] = system: Mus musculus; test: In vivo activity against WiDr-nitroreductase tumors in mice at a dose of 178 (umol/kg); 0/3; assay type: functional
[23] = system: Mus musculus; test: In vivo activity against WiDr-nitroreductase tumors in mice at a dose of 178 (umol/kg); 4/7; assay type: functional
[24] = system: Mus musculus; test: In vivo activity against WiDr-nitroreductase tumors in mice at a dose of 300 (umol/kg); 0/7; assay type: functional
[25] = system: Mus musculus; test: In vivo activity against WiDr-nitroreductase tumors in mice at a dose of 300 (umol/kg); 1/7; assay type: functional
[26] = system: Mus musculus; test: In vivo median growth delay against CD-1 nude mice bearing WiDr-nitroreductase tumors at a dose 300 (umol/kg); assay type: functional
[27] = system: Mus musculus; test: In vivo activity against WiDr-nitroreductase tumors in mice at a dose of 750 (umol/kg); 0/7; assay type: functional
[28] = system: Mus musculus; test: In vivo activity against WiDr-nitroreductase tumors in mice at a dose of 750 (umol/kg); 1/7; assay type: functional
[29] = system: Mus musculus; test: In vivo median growth delay against CD-1 nude mice bearing WiDr-nitroreductase tumors at a dose 750 (umol/kg); assay type: functional
[30] = system: Mus musculus; test: In vivo activity against WiDr-nitroreductase tumors in mice at a dose of 1000 (umol/kg); 0/6; assay type: functional
[31] = system: Mus musculus; test: In vivo activity against WiDr-nitroreductase tumors in mice at a dose of 200 (umol/kg); 31/53; assay type: functional
[32] = system: Mus musculus; test: In vivo activity against WiDr-nitroreductase tumors in mice at a dose of 200 (umol/kg); 12/53; assay type: functional
[33] = system: Mus musculus; test: In vivo median growth delay against CD-1 nude mice bearing WiDr-nitroreductase tumors at a dose 200 (umol/kg); assay type: functional

Structure (SMILES)	solubility [1]	logP ([2]; read-out: logP)	IC50 [3]	IC50 [4]	IC50 [5]	Ratio [6]	Ratio [7]	Ratio [8]	IC50 [9]	further results
O=C(NCCn1ccnc1)c1cc(N2CC2)c([N+](=O)[O-])cc1[N+](=O)[O-]	1100 µM (≈ 381 µg/mL)	-0.48	0.29 µM	1.1 µM	0.31 µM	41.5	105	278	0.58 µM	–
CC(=O)CCNC(=O)c1cc(N2CC2)c([N+](=O)[O-])cc1[N+](=O)[O-]	800 µM (≈ 258 µg/mL)	0.56	0.31 µM	2.6 µM	0.33 µM	63.6	270	1520	2.5 µM	Ac [10]: 20 µM; T [11]: 1900 µM; Tc [12]: 200 µM
CS(=O)(=O)c1cc([N+](=O)[O-])c(C(N)=O)cc1N1CC1	780 µM (≈ 223 µg/mL)	-0.3	11 µM	22 µM	40 µM	10	19	25	21.8 µM	–
NC(=O)c1ccc([N+](=O)[O-])c(N2CC2)c1	430 µM (≈ 89.1 µg/mL)	0.47	41.4 µM	62.4 µM	61.5 µM	1.6	1.6	2.8	61 µM	–
CS(=O)(=O)c1cc([N+](=O)[O-])c(N2CC2)cc1C(=O)NCC(O)CO (configuration not stated)	4150 µM (≈ 1490 µg/mL)	-0.96	84.5 µM	281 µM	132 µM	10	26	32	160 µM	–
CS(=O)(=O)c1cc([N+](=O)[O-])c(N2CC2)cc1C(N)=O	880 µM (≈ 251 µg/mL)	-0.41	3.6 µM	26 µM	8.8 µM	33	160	125	6.3 µM	Cures [13]: 1; Deaths [14]: 2; Growth delay [15]: 17 days
O=C(NCC(O)CO)c1cc(N2CC2)c([N+](=O)[O-])cc1[N+](=O)[O-] (configuration not stated)	22000 µM (≈ 7180 µg/mL)	-1.04	1.1 µM	3.7 µM	0.71 µM	49	83.7	86.5	2.3 µM	Cures [16]: 2; Deaths [17]: 1; Growth delay [18]: >86 days; Ac [10]: 26 µM; T [19]: 540 µM; Tc [20]: 320 µM; Ac [21]: 28 µM; T [11]: 1595 µM; Tc [12]: 840 µM
O=C(NCCN1CCOCC1)c1cc([N+](=O)[O-])cc([N+](=O)[O-])c1N1CC1	350 µM (≈ 128 µg/mL)	0.11	3.4 µM	18 µM	7.3 µM	32	>72	177	11 µM	Cures [22]: 0; Growth delay [15]: -1 days; Deaths [23]: 4
NC(=O)c1cc(N2CC2)ccc1[N+](=O)[O-]	3400 µM (≈ 704 µg/mL)	0.7	67 µM	89 µM	81 µM	–	–	–	–	–
NC(=O)c1c([N+](=O)[O-])ccc(N2CC2)c1[N+](=O)[O-]	2700 µM (≈ 681 µg/mL)	-0.17	27 µM	58.2 µM	135 µM	5.9	9.6	9.2	65.8 µM	–
O=C(NCCN1CCOCC1)c1cc(N2CC2)c([N+](=O)[O-])cc1[N+](=O)[O-]	1800 µM (≈ 658 µg/mL)	0.31	0.053 µM	0.72 µM	0.15 µM	183	1100	4020	0.45 µM	Deaths [24]: 0; Cures [25]: 1; Growth delay [26]: 35 days; Ac [10]: 11.5 µM; T [19]: 680 µM; Tc [20]: 105 µM; Ac [21]: 8.5 µM; T [11]: 1600 µM; Tc [12]: 470 µM
O=C(NCCCN1CCOCC1)c1cc(N2CC2)c([N+](=O)[O-])cc1[N+](=O)[O-]	1600 µM (≈ 607 µg/mL)	-1.05	0.04 µM	0.24 µM	0.048 µM	122	732	3310	0.15 µM	–
O=C(NCCCCN1CCOCC1)c1cc(N2CC2)c([N+](=O)[O-])cc1[N+](=O)[O-]	5600 µM (≈ 2200 µg/mL)	-0.48	0.06 µM	0.31 µM	0.21 µM	93	513	12170	0.3 µM	–
NC(=O)c1cc([N+](=O)[O-])cc([N+](=O)[O-])c1N1CC1	1300 µM (≈ 328 µg/mL)	0.34	1.3 µM	13 µM	1.2 µM	85	281	627	6.1 µM	Deaths [27]: 0; Cures [28]: 1; Growth delay [29]: 47 days; Ac [10]: 450 µM; T [11]: >2000 µM; Tc [12]: >2000 µM
NC(=O)c1cc([N+](=O)[O-])c(N2CC2)c([N+](=O)[O-])c1	40 µM (≈ 10.1 µg/mL)	0.59	> 20 µM	> 20 µM	> 20 µM	–	–	–	> 20 µM	–
O=C(NCC(O)CO)c1cc([N+](=O)[O-])cc([N+](=O)[O-])c1N1CC1 (configuration not stated)	2500 µM (≈ 816 µg/mL)	-0.15	4.4 µM	12.5 µM	6.1 µM	71	185	252	7.3 µM	Cures [30]: 0; Deaths [17]: 1; Growth delay [18]: 8 days
CN(CCN1CCOCC1)C(=O)c1cc(N2CC2)c([N+](=O)[O-])cc1[N+](=O)[O-]	3300 µM (≈ 1250 µg/mL)	-0.26	1.8 µM	8.1 µM	1.8 µM	21	46	309	13 µM	–
NC(=O)c1cc(N2CC2)c([N+](=O)[O-])cc1[N+](=O)[O-] [TRETAZICAR]	–	–	–	1.14 µM	–	51.1	317	947	0.64 µM	logP [2]: 0.14; Cures [31]: 31; Deaths [32]: 12; Growth delay [33]: >87 days; Ac [10]: 23 µM; T [19]: 513 µM; Tc [20]: 252 µM; Ac [21]: 33 µM; T [11]: 1400 µM; Tc [12]: 173 µM
